Results: ChEMBL document CHEMBL3612030 (Eur J Med Chem, 2015)
Calls of active or inactive are those of the source. No cut-off for these calls is given here.

Tests used:
[1] = molecular target: T1, Polyunsaturated fatty acid 5-lipoxygenase (Homo sapiens, UniProt P09917); test: Inhibition of 5-LOX in human neutrophils assessed as reduction in LTB4 and 5-H(P)ETE) formation pre-incubated for 15 mins before A23187 and arachidonic acid substrate addition by RP-HPLC method
T1 sequence (P09917 whole entry): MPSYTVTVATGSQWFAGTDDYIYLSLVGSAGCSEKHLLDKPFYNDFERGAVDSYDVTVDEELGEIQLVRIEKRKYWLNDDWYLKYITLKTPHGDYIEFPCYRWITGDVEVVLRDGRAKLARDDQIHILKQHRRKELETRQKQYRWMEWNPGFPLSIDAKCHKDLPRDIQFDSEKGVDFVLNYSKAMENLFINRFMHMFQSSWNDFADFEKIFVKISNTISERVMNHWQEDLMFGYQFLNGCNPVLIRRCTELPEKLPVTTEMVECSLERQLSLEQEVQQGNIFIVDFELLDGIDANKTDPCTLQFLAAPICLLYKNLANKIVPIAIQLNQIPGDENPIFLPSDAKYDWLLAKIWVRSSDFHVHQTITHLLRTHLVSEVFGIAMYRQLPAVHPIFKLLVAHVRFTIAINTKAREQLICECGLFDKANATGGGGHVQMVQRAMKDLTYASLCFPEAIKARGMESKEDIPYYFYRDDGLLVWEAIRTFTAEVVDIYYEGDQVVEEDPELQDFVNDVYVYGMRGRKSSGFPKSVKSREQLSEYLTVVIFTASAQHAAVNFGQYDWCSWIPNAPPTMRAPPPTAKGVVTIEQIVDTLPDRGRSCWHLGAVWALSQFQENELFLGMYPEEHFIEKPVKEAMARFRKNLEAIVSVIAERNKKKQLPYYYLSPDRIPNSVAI
In short: (§1)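 Freshly isolated neutrophils (1 × 10^7/mL) pre-incubated with compound for 15 min at 37 °C. LTB4, its all-trans isomers and 5-H(P)ETE extracted and quantified by HPLC; cysteinyl-LTs and LTB4 oxidation products not measured. Mean ± S.E.M. of 3–4 independent experiments.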

[2] = molecular target: T2, Polyunsaturated fatty acid 5-lipoxygenase (Homo sapiens) (UniProt P09917); test: Inhibition of human 5-LOX expressed in HEK293 cells without FLAP expression assessed as reduction in LTB4 and 5-H(P)ETE) formation at 1 uM pre-incubated for 10 mins before arachidonic acid substrate addition by RP-HPLC method; type: cell-based
T2 sequence (whole entry): T1 sequence (P09917 whole entry)
In short: (§2)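 Stably transfected HEK 293 cells expressing 5-LO alone or 5-LO plus FLAP, 1 × 10^6 cells in 1 mL PBS with 0.1% glucose and 1 mM CaCl2. Pre-incubated with compound 10 min at 37 °C, then stimulated with 2.5 µM A23187 plus 2 µM arachidonic acid for 10 min at 37 °C. Stopped with methanol; all-trans LTB4 isomers and 5-H(P)ETE extracted and measured by HPLC.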

U-937 = test: Cytotoxicity against human U937 cells assessed as reduction in viability incubated for 24 hrs by MTT assay; type: cell-based; settings: U-937, 24 h
In short: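 U937 cells grown in RPMI 1640 with 10% FBS, […] and penicillin/streptomycin at 37 °C under 5% CO2. Seeded at 1 × 10^6/mL and exposed to 3 concentrations for 24 h. MTT added at one-tenth culture volume for 4 h, then acidic isopropanol. Read at 570 nm minus 630-690 nm background. Untreated cells (RPMI + DMSO) = 100% viability. EC50 = concentration halving MTT reduction. 3–4 independent experiments, mean ± S.E.M.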

[3] = molecular target: T2, Polyunsaturated fatty acid 5-lipoxygenase (Homo sapiens); test: Inhibition of human 5-LOX expressed in HEK293 cells co-expressing FLAP assessed as reduction in LTB4 and 5-H(P)ETE) formation at 1 uM pre-incubated for 10 mins before arachidonic acid substrate addition by RP-HPLC method; type: cell-based; in short: as §2
[4] = molecular target: T1, Polyunsaturated fatty acid 5-lipoxygenase; test: Inhibition of human 5-LOX expressed in Escherichia coli Bl21 (DE3) assessed as reduction in LTB4 and 5-H(P)ETE) formation pre-incubated for 10 mins before arachidonic acid substrate addition by RP-HPLC method
In short: (§3)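 Human 5-LO expressed from pT3-5LO in E. coli BL21(DE3) and semi-purified on ATP-agarose. Diluted in PBS with 1 mM EDTA and 1 mM ATP, pre-incubated with compound 10 min at 4 °C, then warmed 30 s at 37 °C. Reaction started with 2 mM CaCl2 plus 20 µM arachidonic acid, run 10 min at 37 °C and stopped with ice-cold methanol. All-trans LTB4 isomers and 5-H(P)ETE measured by RP-HPLC. 3–4 independent experiments.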

[5] = molecular target: T2, Polyunsaturated fatty acid 5-lipoxygenase (Homo sapiens); test: Inhibition of 5-LOX in human neutrophils assessed as remaining enzyme activity by measuring LTB4 and 5-H(P)ETE) formation at 10 uM pre-incubated for 15 mins before A23187 and arachidonic acid substrate addition by RP-HPLC method
In short: as §1, with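 “°C. Stimulated with 2.5 µM A23187 plus 20 µM arachidonic acid for 10 min at 37 °C, then stopped with methanol.” for “°C.”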

[6] = molecular target: T2, Polyunsaturated fatty acid 5-lipoxygenase (Homo sapiens); test: Inhibition of human 5-LOX expressed in Escherichia coli Bl21 (DE3) assessed as remaining enzyme activity by measuring LTB4 and 5-H(P)ETE) formation at 10 uM pre-incubated for 10 mins before arachidonic acid substrate addition by RP-HPLC method; in short: as §3

Compound	IC50 [1] [µM]	inhibition [2]	inhibition [3]	IC50 [4] [µM]	Activity [5] [%]	Activity [6] [%]	EC50 (U-937) [µM]
CC(=O)Oc1ccc(/C=C/C(=O)OCCc2cn(CCCOC(=O)C3(C)CCc4c(C)c(OC(C)=O)c(C)c(C)c4O3)nn2)cc1OC(C)=O (configuration not stated)	0.16	Active	Active	> 10			10.1
C#CCCOC(=O)/C=C/c1ccc(OC(C)=O)c(OC(C)=O)c1	1.8	Active		> 10			9.8
C#CCCCCOC(=O)/C=C/c1ccc(OC(C)=O)c(OC(C)=O)c1	0.92			> 10			
CC(=O)Oc1ccc(/C=C/C(=O)OCCCn2cc(CCOC(=O)/C=C/c3ccc(OC(C)=O)c(OC(C)=O)c3)nn2)cc1OC(C)=O	0.6	Active	Active	> 10			9.6
CC(=O)Oc1c(C)c(C)c2c(c1C)CCC(C)(C(=O)OCCCN=[N+]=[N-])O2 (configuration not stated)	2.6			> 10			
C#CCCOC(=O)/C=C/c1ccc(F)c(F)c1	> 10			> 10	88.2	52.6	
C#CCCNC(=O)/C=C/c1ccc(OC(C)=O)c(OC(C)=O)c1	8.23			> 10			
O=C(O)/C=C/c1ccc(O)c(O)c1 [CAFFEIC ACID]							9.9

Continued, in another order:

IC50 [1] [µM]	inhibition [2]	inhibition [3]	IC50 [4] [µM]	Activity [5] [%]	Activity [6] [%]	Compound	EC50 (U-937) [µM]
> 10			> 10	84.7	90.3	CC(=O)Oc1ccc(/C=C/C(=O)O)cc1OC(C)=O	
6.1			7.6			CC(=O)Oc1ccc(/C=C/C(=O)OCCCCc2cn(CCCO)nn2)cc1OC(C)=O	
> 10			> 10	101	90.3	O=C(/C=C/c1ccc(F)c(F)c1)OCCc1cn(CCCO)nn1	5.1
> 10			> 10	104	53.6	CC(=O)Oc1ccc(/C=C/C(=O)NCCc2cn(CCCO)nn2)cc1OC(C)=O	10.3
0.47			> 10			C#CCCCCCOC(=O)/C=C/c1ccc(OC(C)=O)c(OC(C)=O)c1	
1.3			> 10			CC(=O)Oc1ccc(/C=C/C(=O)OCCCN=[N+]=[N-])cc1OC(C)=O	
0.2			3.2			CC(=O)Oc1ccc(/C=C/C(=O)OCCCCCCCCc2cn(CCCO)nn2)cc1OC(C)=O	10.2
0.18			> 10			C#CCCCCCCCCOC(=O)/C=C/c1ccc(OC(C)=O)c(OC(C)=O)c1	
> 10			7.6			CC(=O)Oc1ccc(/C=C/C(=O)OCCCn2cc(CCO)nn2)cc1OC(C)=O	
